Screening data: PubChem, several laboratories
Shown are actives, neighbours in structure and some others; about 4.7% of the full set was active somewhere.
VIM-2 inh: blocks Pseudomonas aeruginosa VIM-2 metallo-beta-lactamase; purified VIM-2, nitrocefin hydrolysis, epi-absorbance fluorescence; AID 1527; actives 0.89% (n = 290,000); inhibition, % at 5.6 µM;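 active = inhibition above the mean of all tested compounds plus 3 SD, cutoff set per screening run, cut at about 7.5% in these data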;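 note: red hydrolysis product quenches plate fluorescence so inhibitors raise well fluorescence; 0% = enzyme with DMSO and 100% = DMSO without enzyme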
IMP-1 inh: blocks Pseudomonas aeruginosa IMP-1 metallo-beta-lactamase; actives 0.45% (n = 290,000); purified IMP-1, nitrocefin hydrolysis, epi-absorbance fluorescence; inhibition, % at 5.6 µM;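 active = inhibition above the mean plus 3 SD of all compounds in the same screening run, cut at about 4.5% in these data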;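 note: 0% = IMP-1 with DMSO and 100% = DMSO wells lacking enzyme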
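assay system = purified recombinant IMP-1 metallo-beta-lactamase enzyme | schedule = 15 min preincubation plus 25 min reaction at 25 °C | signal = Epi-absorbance fluorescence, 480 nm excitation, 530 nm emission | read-out basis = percent inhibition from optical density relative to buffer-blank wells | controls = IMP-1 with DMSO as 0%, enzyme-free DMSO as 100%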
697 NFkB inh: lowers PMA/ionomycin-induced NF-kB signal in 697 B cells. 697 B-cell NF-kB luciferase reporter, 16 h. inhibition, % at 4 µM. actives 0.33% (n = 330,000); in the data active = inhibition above about 35%
Mdm2-MdmX inh: human Mdm2/MdmX binding inhibition; inhibition, % at 8 µM; O15151+Q00987; AID 485346; SaOS-2 split-luciferase Mdm2/MdmX complementation, luminescence; actives 3% (n = 330,000);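 active = inhibition of at least 50% at 8 µM in the primary screen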
Target sequence (O15151 whole entry, looked up): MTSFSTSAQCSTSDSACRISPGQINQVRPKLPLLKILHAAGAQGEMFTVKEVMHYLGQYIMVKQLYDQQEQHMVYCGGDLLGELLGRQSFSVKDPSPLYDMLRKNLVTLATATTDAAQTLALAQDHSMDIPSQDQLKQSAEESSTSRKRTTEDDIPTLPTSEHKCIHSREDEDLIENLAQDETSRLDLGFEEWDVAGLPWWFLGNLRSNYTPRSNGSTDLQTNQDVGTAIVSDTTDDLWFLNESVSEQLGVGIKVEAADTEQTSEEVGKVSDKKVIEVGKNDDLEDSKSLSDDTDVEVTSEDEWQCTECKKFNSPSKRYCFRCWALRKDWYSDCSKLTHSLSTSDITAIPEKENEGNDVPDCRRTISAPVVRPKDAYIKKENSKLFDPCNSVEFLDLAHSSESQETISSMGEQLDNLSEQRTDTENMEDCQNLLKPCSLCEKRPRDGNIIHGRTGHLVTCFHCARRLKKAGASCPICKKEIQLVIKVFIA
Target sequence (Q00987 whole entry, looked up): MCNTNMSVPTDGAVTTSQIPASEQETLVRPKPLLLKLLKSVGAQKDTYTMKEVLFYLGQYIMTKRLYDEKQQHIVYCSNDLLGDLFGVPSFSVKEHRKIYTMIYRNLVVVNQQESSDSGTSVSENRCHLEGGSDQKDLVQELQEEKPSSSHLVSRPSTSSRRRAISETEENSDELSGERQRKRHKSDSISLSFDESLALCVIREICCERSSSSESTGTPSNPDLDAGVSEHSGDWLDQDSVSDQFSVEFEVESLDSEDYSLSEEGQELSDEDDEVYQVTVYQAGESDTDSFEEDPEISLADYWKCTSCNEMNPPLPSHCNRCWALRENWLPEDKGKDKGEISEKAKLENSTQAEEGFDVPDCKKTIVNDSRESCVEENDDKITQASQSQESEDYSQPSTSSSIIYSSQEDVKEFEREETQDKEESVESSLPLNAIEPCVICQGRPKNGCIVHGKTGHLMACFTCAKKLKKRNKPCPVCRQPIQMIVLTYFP
aSyn UTR inh: MLPCN primary screen, SNCA 5' untranslated region; alpha-synuclein 5'UTR reporter, inhibitor activity; inhibition, % (tested at 7.5 µM); actives 0.82% (n = 300,000); AID 1813; in the data active = inhibition above about 60%; inconclusive = no clear call, values can overlap the other calls;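 note: H4 neuroglioblastoma cells stably carrying SNCA 5'UTR luciferase fusion; 0% = DMSO wells and 100% = positive control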
Jurkat NFkB inh: inhibitors of the PMA/ionomycin-induced NF-kB reporter in Jurkat cells; PMA/ionomycin-induced NF-kB luciferase reporter, luminescence; inhibition, % at 4 µM; actives 0.53% (n = 330,000); AID 435003; in the data active = inhibition above about 50%
Mdm2 MdmX conf: confirmation of human Mdm2/MdmX interaction inhibitors | actives 55% (n = 10,000) | inhibition, % at 8 µM | AID 489028 | Mdm2-MdmX binding, luminescent assay | shares compounds with Mdm2-MdmX inh; in the data active = inhibition above about 40%
FLuc counter: inhibits full-length luciferase, flagging false Mdm2/MdmX hits | shares compounds with Mdm2-MdmX inh | SaOS-2 full-length luciferase counterscreen, luminescence | inhibition, % at 8 µM | actives 77% (n = 6,200);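 active = mean inhibition at 8 µM reaching about 37%, which flags the compound as non-specific, limit read from the data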;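 note: p53-null SaOS-2 cells with luciferase driven by a doxycycline-inducible promoter; compound on cells about two nights before reading with doxycycline added after day one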
* marks the source's active call; other numbers are inactive results; ? = inconclusive; / = no result shown.

SMILES	VIM-2 inh	IMP-1 inh	697 NFkB inh	Mdm2-MdmX inh	aSyn UTR inh	Jurkat NFkB inh	Mdm2 MdmX conf	others
COc1ccccc1C1CC(=O)Nc2cc3c(cc21)OCCO3 (configuration not stated)	-1.3	-1.0	-38.7	55.2*	47.5	42.4	59.5*	FLuc counter=64.1*
N=C(N)N=Nc1c(O)[nH]c2ccc(Br)cc12	3.8	-3.2	-16.0	40.4	6.2	-3.7	/
CC(=O)OC(C)(C)/C=C/C(=O)[C@](C)(O)C1[C@H](O)C[C@@]2(C)C3CC=C4C(C=C(O[C@@H]5O[C@H](CO)[C@@H](O)[C@H](O)[C@H]5O)C(=O)C4(C)C)[C@]3(C)C(=O)C[C@]12C (some centres not stated)	/	/	14.0	96.1*	/	1.5	-8.5
Cc1cc(Nc2ccccc2Br)n2nc(C)nc2n1	7.3	-3.5	-7.7	-26.2	13.4	5.3	/
COc1ccc(/C=C/c2ccc3cccc(O)c3n2)cc1Br	-4.3	-0.1	-74.8	4.0	0.1	-62.3	/
COC(=O)[C@@]1(Cc2ccc(F)cc2)[C@H]2c3cc(C(=O)N(C)C)n(CCc4ccc(OC)c(Br)c4)c3C[C@H]2CN1C(=O)c1ccccc1	-0.8	-2.0	5.6	67.1*	4.2	5.5	29.6
CS(=O)(=O)c1ccc(C(=O)OCC(=O)NCc2cccs2)cc1[N+](=O)[O-]	/	/	1.3	73.3*	/	3.6	52.9*	FLuc counter=20.8
O=C(/C=C/c1cccc(C(F)(F)F)c1)Nc1cccc(C(F)(F)F)c1	-2.6	-1.7	-21.4	90.8*	7.2	-10.9	31.2	FLuc counter=57.2*
CCOC(=O)c1[nH]c(C)c(C(=O)Nc2ccc(F)cc2)c1C	0.0	4.5	13.8	-7.6	0.1	-7.0	/
COC(=O)c1cccc(Nc2nc(-c3cccnc3)nc3ccccc23)c1	0.3	-1.7	30.5	70.3*	7.3	12.3	43.0*	FLuc counter=71.7*
COc1cccc(/C=N/NC(=O)CN2CC(c3ccccc3)CC2=O)c1O (configuration not stated)	-2.2	-2.1	-1.5	52.2*	18.1	15.7	30.2
CCN1C(=O)c2cccc3c(NC(=O)C4CCCCC4)ccc1c23	-1.5	-4.3	31.9	55.0*	-10.2	2.0	24.4
O=C(c1cccc(N2C(=O)C3C4C=CC(C4)C3C2=O)c1)N1CCN(c2ccccc2F)CC1 (configuration not stated)	-1.9	-3.7	3.9	21.0	1.1	9.3	/
CCc1ccc2nc(N(CCCN(C)C)C(=O)c3ccc(S(=O)(=O)N4CCCC4)cc3)sc2c1	-3.9	-2.7	-19.6	27.6	-34.8	-17.6	/
CCOc1ccc(S(=O)(=O)NCCC(=O)Nc2cccc(C(=O)OC)c2)cc1	-1.8	-1.7	3.4	-25.4	11.5	10.7	/
CC(C)CC1NC(=O)N(CC(=O)Nc2cc([N+](=O)[O-])ccc2F)C1=O (configuration not stated)	/	/	13.8	6.1	/	9.9	/
CC(=O)NC(c1ccco1)c1ccc2cccnc2c1O (configuration not stated)	-4.6	-4.0	-3.7	71.7*	77.2*	20.5	54.5*	FLuc counter=27.7
Cc1cccc(CN2CCC(CNC(=O)CSc3cc(=O)n(C)c4cc(Cl)ccc34)CC2)c1	0.2	-1.6	9.7	65.0*	4.2	10.5	42.1*	FLuc counter=66.8*
Cc1ccc(-c2nnc(-c3ccc(NC(=O)Cc4cccs4)cc3)o2)cc1	-0.5	-2.1	-10.2	78.5*	-36.6	-27.8	21.1
COc1cc(-c2c(C#N)c(N)nc3c2c(C)nn3-c2ccc(C)c(C)c2)cc(OC)c1OC	-2.0	-1.9	18.5	45.2	-13.9	15.9	/
Cc1cccc(C(=O)NNC(=O)CN2C(=O)c3ccccc3C2=O)c1	-0.5	0.7	7.1	-0.6	2.8	13.9	/
N=c1c2c(-c3ccccc3)c(-c3ccccc3)n(Cc3ccccc3)c2ncn1CCO	0.5	-2.4	-5.2	72.8*	?	47.9	65.3*	FLuc counter=40.2*
CC(=O)N1c2ccc(S(=O)(=O)N3CCC(C(=O)Nc4cccc(C(F)(F)F)c4)CC3)cc2CC1C (configuration not stated)	-0.8	-0.6	-23.3	31.9	18.4	16.8	/
COc1cccc2c(SCC(=O)N/N=C/c3ccc(O)cc3O)cc(C)nc12	0.8	-2.4	2.8	53.6*	13.8	-7.9	46.0*	FLuc counter=65.4*
COc1ccc(OC)c(-c2csc(NC(=O)Cc3ccc(F)cc3)n2)c1	-2.2	-2.6	-3.4	33.5	-18.2	6.2	/
SMILES	VIM-2 inh	IMP-1 inh	697 NFkB inh	Mdm2-MdmX inh	aSyn UTR inh	Jurkat NFkB inh	Mdm2 MdmX conf	others
COc1cc(/C=C/c2ccc3cccc([N+](=O)[O-])c3n2)ccc1OCC(=O)O	-2.8	-3.3	-9.9	21.3	31.7	-3.3	/
CCc1c(C(=O)Nc2cc(C)cc(C)c2)[nH]c(C)c1C(C)=O	-2.1	-4.3	8.6	-16.6	-20.4	11.4	/
COc1ccc(S(=O)(=O)Nc2cccc3ccc(O)cc23)cc1	/	/	-2.4	60.1*	15.1	12.3	57.2*	FLuc counter=52.1*
Cc1ccc(S(=O)(=O)N(C)C[C@H]2Oc3ccc(NC(=O)Nc4c(C)noc4C)cc3CC(=O)N([C@@H](C)CO)C[C@@H]2C)cc1	/	/	12.6	9.0	/	7.8	/
O=C(COC(=O)c1cc([N+](=O)[O-])ccc1N1CCOCC1)c1ccc(Br)cc1	/	/	-16.0	20.5	6.9	13.0	/
Cc1ccc(-n2ncc(C(=O)Nc3cc(Cl)ccc3C)c2C2CCNCC2)cc1C	-0.9	-1.7	-14.9	66.2*	17.2	9.1	38.1	FLuc counter=71.7*
N#C/C(=C/c1cn(-c2ccccc2)nc1-c1cccc(OCc2ccc(F)cc2)c1)C(=O)NCCCn1ccnc1	-3.4	-5.0	4.7	51.7*	2.9	-2.8	29.6
COc1cc(OC)c2ccc(=O)oc2c1C(CCN1CCCC1)c1ccc(N(C)C)cc1 (configuration not stated)	/	/	6.8	2.8	14.1	-4.5	/
CCOC(=O)C1CCN(S(=O)(=O)c2ccc(OC)c(C(=O)N3CCCCC3)c2)CC1	1.4	0.6	-7.2	17.1	-7.1	5.4	/
O=c1/c(=C\c2ccc(O)cc2)sc2n1C(c1ccccc1)C(c1ccccc1)=NN=2 (configuration not stated)	-5.9	-1.1	19.2	79.0*	-42.4	9.7	42.9*	FLuc counter=50.7*
Cc1ccc(C(=O)c2oc3ccc(Cl)cc3c2NC(=O)CN2CCN(C)CC2)cc1	2.9	-1.3	4.7	81.7*	-107.6	4.2	34.4	FLuc counter=68.2*
O=C(Nc1ccc([N+](=O)[O-])cn1)c1cccnc1	0.4	0.2	1.4	17.7	-26.3	12.8	/
CC(C)n1cnc2c(N(C)c3ccccc3)nc(N(CCN(C)C)Cc3ccccc3)nc21	/	/	-28.2	58.3*	-9.4	15.2	24.9
